Many of the other results were omitted from the sample, so hits are more common in it than they were.
GSK3 alpha inh: blocks human GSK-3 alpha kinase; inhibition, % at 10 µM; P49840; 320,000 tested, 0.1% active; ADP-Glo luminescence, 60 min;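 active means more than half of replicates show inhibition above 20%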;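 further: GST-tagged GSK-3 alpha with peptide substrate and 25 µM ATP; 0% = DMSO neutral wells and 100% = GW8510 positive control wells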
Target sequence (P49840 whole entry, looked up): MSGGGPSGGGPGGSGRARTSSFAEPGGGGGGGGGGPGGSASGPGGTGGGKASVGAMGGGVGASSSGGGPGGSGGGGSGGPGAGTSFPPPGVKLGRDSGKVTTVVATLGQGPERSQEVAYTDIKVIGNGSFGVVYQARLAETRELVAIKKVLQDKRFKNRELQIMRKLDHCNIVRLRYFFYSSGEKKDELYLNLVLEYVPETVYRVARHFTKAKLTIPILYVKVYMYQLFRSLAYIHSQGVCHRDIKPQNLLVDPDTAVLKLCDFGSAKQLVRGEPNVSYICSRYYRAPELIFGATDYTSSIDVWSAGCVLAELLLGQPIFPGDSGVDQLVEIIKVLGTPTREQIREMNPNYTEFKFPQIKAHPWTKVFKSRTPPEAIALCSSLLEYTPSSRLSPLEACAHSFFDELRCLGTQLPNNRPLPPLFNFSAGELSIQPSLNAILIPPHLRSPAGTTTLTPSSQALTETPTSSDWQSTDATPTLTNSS
Dyrk1A ADPGlo: Dyrk1A (rat) kinase inhibition | Q63470 | ADP-Glo luminescence, NFATc1 peptide | inhibition, % at 12.5 µM | 310,000 tested, 0.43% active; in the data active means inhibition above about 50%;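 further: plate controls were vehicle with enzyme for no effect and no enzyme for full effect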
GSK3beta inhib: blocks human GSK3beta kinase activity; P49841; GST-GSK3beta kinase, ADP-Glo luminescence, 60 min; stronger effect = lower value; activity score (negative = inhibition), % at 10 µM; 300,000 tested, 0.038% active;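 active means more than half of replicate wells score below -50%, meaning over 50% inhibition versus plate controls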;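 further: 0% = median DMSO wells and -100% = median GW8510 positive control wells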
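Test system: GST-tagged human GSK3beta kinase, cell-free; evaluation: activity score scaled between in-plate DMSO and GW8510 controls; measured by: ADP-Glo luminescence; incubation: 60 min reaction, RT; benchmarks: DMSO and 20 µM GW8510; reagent: peptide substrate plus 25 µM ATP (final); medium: Tris/MgCl2 kinase buffer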
STK33 kinase inh: blocks human STK33 kinase activity | inhibition, % at 10 µM | 320,000 tested, 0.073% active | purified STK33, MBP phosphorylation, ADP-Glo luminescence | AID 2661 | Q9BYT3;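 active means inhibition at or above 25%, using the most active replicate where run in duplicate; inactive means inhibition below 25%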
CDK5 inh: blocks human CDK5/p35 kinase activity; Q00535+Q15078; Recombinant CDK5/p35, ADP-Glo luminescence, 60 min; inhibition, % at 10 µM; 330,000 tested, 0.01% active;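 active means highest replicate inhibition of at least 50% and at least 75% of replicates reaching 50%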;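 further: plate controls were DMSO neutral control for no effect and GW8510 at 10 µM for full effect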
Dyrk1A artifact: interferes with ADP-Glo luciferase readout without Dyrk1A | AC50, µM (series often up to 12 µM), inactives show top-dose activity change, negative = inhibition | ADP-Glo luciferase artifact assay, no Dyrk1A, luminescence | AID 588348 | 1,300 tested, under 10 active | shares compounds with Dyrk1A ADPGlo;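 active means fitted half-maximal dose AC50 no more than ten times the top valid tested dose, with luminescence dropping as dose rises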
Starred values were filed as active, the others as inactive; nt = not tested or not shown.

SMILES	GSK3 alpha inh	Dyrk1A ADPGlo	GSK3beta inhib	STK33 kinase inh	CDK5 inh	Dyrk1A artifact
O=C1c2ccccc2-c2onc3ccc(N4CCCC4)c1c23	nt	77*	9	nt	6	9%
NC(=O)c1cc2ccccc2oc1=NCc1ccccc1	0	68*	-3	0	0	7%
CCOC(=O)C[C@H]1c2cc(C(F)(F)F)ccc2S(=O)(=O)N1C(C)C	1	54*	-3	-3	2	12%
COC(=O)C1=C(C)N(CCCC(=O)O)C(=O)NC1c1ccc(Cl)cc1 (centres undefined)	-2	56*	1	0	2	7%
COc1cc(/C=C(\C#N)C(=O)NCCc2ccccc2)cc(OC)c1O	0	0	-3	0	0	nt
O=C1NC2(CCCCCC2)C(=O)N1Cc1cccc([N+](=O)[O-])c1	1	-1	2	0	1	nt
CC1(C)Cc2nc3sc4c(SCC(=O)O)ncnc4c3cc2CO1	76*	93*	-23	1	-1	4%
O=c1cc[nH]c2ccc(Cl)cc12	3	50*	-5	0	2	8%
CC(C)=CCc1c(O)ccc2c1OC(c1ccc(O)c(O)c1)CC2=O (centres undefined)	76*	64*	-50*	3	-1	10%
Cn1ncc(Cl)c1C(=O)Nc1cccc(Cl)c1	-2	25	0	-1	1	nt
NNC(=O)c1nc(Cl)c(Cl)c(N)c1Cl	1	-4	1	1	-1	nt
O=C(Nc1ccccc1Cl)c1csc(-c2cccnc2)n1	4	75*	-2	8	1	11%
CCCCCCCCCCCCN1[C@@H](CC(=O)OC)c2cc(C(F)(F)F)ccc2S1(=O)=O	-1	53*	2	0	1	12%
CC(=O)c1ccc(OCC(=O)OCc2cc(-c3ccco3)on2)cc1	-4	1	nt	-1	-6	nt
CCc1ccc2nc(NC(=O)C3CSC4(C)CCC(=O)N34)sc2c1 (centres undefined)	0	61*	4	0	1	10%
CCn1c(SCC(=O)Nc2nccs2)nnc1C1CC1	8	1	-9	-1	0	nt
CC(C)c1c(C(=O)N/N=C/c2cccnc2)nnn1-c1nonc1N	-1	1	1	-1	0	nt
O=C(Nc1nnc(CSCc2ccc(Cl)cc2)s1)c1cccc([N+](=O)[O-])c1	-3	-7	-8	-1	-1	nt
Cc1n[nH]c(C)c1NC(=O)CSc1nnnn1-c1cccc(F)c1	-1	-2	nt	-1	0	nt
N=C(N)N=Nc1c(O)[nH]c2ccc(Br)cc12	-2	63*	-34	-1	34	8%
COC(=O)CSc1nc(N)c(C#N)c(C(C)C)c1C#N	1	50*	-1	1	-3	9%
Cc1ccc2c(c1C)-c1c(ccc(C)c1C)C(=O)C2=O	nt	54*	nt	nt	2	9%
O=C(CN1CCOCC1)Nc1nc2ccc(F)cc2s1	-1	51*	-1	0	-1	11%
COc1ccccc1NC(=O)Nc1cnccn1	-4	3	0	1	2	nt
CC(=O)Nc1ccc(SCc2c(C)noc2C)cc1	0	3	3	-2	0	nt
SMILES	GSK3 alpha inh	Dyrk1A ADPGlo	GSK3beta inhib	STK33 kinase inh	CDK5 inh	Dyrk1A artifact
CCN(CC)C(=O)C(=O)N/N=C/c1ccc(F)cc1	-1	-2	-3	-1	-2	nt
COc1ccc2oc(=Nc3cc(F)ccc3F)c(C(N)=O)cc2c1	-2	-1	1	-2	-1	nt
COc1ccc(NCC(=O)Nc2ccc(Br)cc2F)c(OC)c1	0	-7	1	-1	-2	nt
N#C/C(=C\c1ccc(O)c(O)c1)C(=O)NCCc1ccccc1	2	70*	nt	5	1	11%
Brc1ccccc1C1=Nn2c(nnc2-c2ccccc2)SC1	4	73*	1	0	1	8%
Cn1c2ccccc2c(=O)c2ccc(C#CC3(N)CCCCC3)cc21	-2	58*	5	22	2	9%
COc1cc(O)c(CC=C(C)C)c(O)c1C(=O)CCc1ccc(O)cc1	-2	8	-6	0	-3	nt
CN(C)S(=O)(=O)c1cccc(NC(=S)Nc2cccc3cnccc23)c1	nt	56*	2	nt	2	8%
CCOc1ccc(/C(C)=N\NC(=O)Cc2ccccc2)cc1	6	-1	-1	-2	-2	nt
CN1/C(=C/C2CC(=O)N(c3cccc4ccccc34)C2=O)C(C)(C)c2ccccc21 (centres undefined)	-4	-9	2	0	2	nt
COc1cc(C2C(=O)c3ccccc3C2=O)ccc1O	2	69*	0	20	3	9%
C=CC(C)(C)c1c(O)c(CC=C(C)C)c(O)c2c(=O)c3ccc(O)c(O)c3oc12	-2	99*	-4	1	0	8%
COCCNC(=O)c1cc2cc3ccc(OC)cc3nc2o1	0	58*	1	1	0	10%
COc1ccc2c(Cl)c(C(N)=O)sc2c1	1	84*	2	3	0	9%
COc1ccc2c(c1)CCc1c-2n[nH]c1C(=O)O	-3	59*	nt	3	-1	14%
COc1ccc2c(C#N)c3ccccn3c2c1	7	72*	-1	3	1	9%
COc1ccc(N=Cc2ccc(-c3ccccc3)o2)cc1	0	-2	2	0	1	nt
CCN(CC)c1ccc(NC(=S)NC(=O)c2cccs2)cc1	-2	-1	3	-2	0	nt
CCN1CCN(CC(=O)N2CCCC(C(=O)c3ccc(Oc4ccccc4)cc3)C2)CC1 (centres undefined)	-1	4	1	1	-5	nt
CCOC(=O)c1ccc2ncc(C(=O)OCC)c(NCCN3CCOCC3)c2c1	22	19	-21	2	-2	nt
O=C(COc1ccc(-c2ccccc2)cc1)NNC(=O)Nc1ccccc1	-2	nt	nt	-1	1	nt
COc1ccc2c(Cl)c(C(=O)NN)sc2c1	1	26	-3	-1	2	nt
Cc1ccc(-c2nc3n(n2)Cc2ccccc2-3)cc1	2	8	1	3	4	nt
CCC(C)[C@H]1CNCCN1CCc1cccc2ccccc12 (some centres undefined)	3	51*	3	0	0	10%
Cn1nc(-c2ccccc2)c2cc(C(=O)O)sc21	-5	7	1	2	0	nt
COc1ccc(/C=C(\C#N)C(=O)N=CN(C)C)cc1	nt	6	0	0	1	nt
O=c1[nH]c(=S)[nH]c2sccc12	3	64*	2	-2	10	4%
CCOc1ccccc1/C=N/NC(=O)c1nnn(-c2nonc2N)c1CN1CCC(C)CC1	44	-3	2	0	1	nt
N#Cc1nc(-c2ccccc2Cl)oc1NCC1CCCO1 (centres undefined)	9	60*	1	0	0	12%

Source: PubChem BioAssay (Broad Institute)
